# Source: PubChem BioAssay (Broad Institute)
# This is one part of a sample in which hits are shown more often than they occur.
# IDH1 mut inh = inhibitors of human IDH1 R132H | IDH1 R132H reductase, diaphorase/resazurin fluorescence, 60 min | inhibition, % at 10 µM | 70,000 compounds, 0.18% hits | AID 624101 | O75874; in the data active = inhibition above about 34%; inconclusive = no clear call, values can overlap the other calls; inactive = below about 11%
# T cruzi growth-1 = inhibitors of T. cruzi proliferation; T. cruzi beta-gal in NIH3T3, GalScreen luminescence, 90 h; inhibition, % at 8.34 µM; 77,000 compounds, 5.9% hits; AID 624255;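 active = mean inhibition above about 93%, with at least 55% of replicates each passing it, limit read from the data, passing the limit was not always enough; inconclusive = only one of those two conditions holds; inactive = neither condition holds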
# KDM4C inh = inhibitors of human demethylase GASC-1 KDM4C. inhibition, % at 12.5 µM. GST-KDM4C 2-372, H3K9me3 peptide, LANCE TR-FRET. 96,000 compounds, 0.15% hits. Q9H3R0;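 active = mean replicate inhibition above about 25%, with at least 55% of replicates also reaching it, limit read from the data, passing the limit was not always enough; inconclusive = only one of those two conditions met; inactive = neither condition met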
# Target sequence (Q9H3R0 2-372 limits assumed): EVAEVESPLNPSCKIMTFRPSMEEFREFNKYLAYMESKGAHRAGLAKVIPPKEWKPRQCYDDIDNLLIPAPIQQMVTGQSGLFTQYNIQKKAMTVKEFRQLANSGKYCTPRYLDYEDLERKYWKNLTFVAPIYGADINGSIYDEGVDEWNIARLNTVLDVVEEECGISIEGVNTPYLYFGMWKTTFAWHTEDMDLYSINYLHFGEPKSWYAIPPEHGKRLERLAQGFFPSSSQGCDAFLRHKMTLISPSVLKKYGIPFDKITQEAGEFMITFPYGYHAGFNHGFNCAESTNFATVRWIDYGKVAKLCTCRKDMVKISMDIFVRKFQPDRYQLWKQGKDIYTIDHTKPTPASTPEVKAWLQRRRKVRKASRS
#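 material = GST-tagged GASC-1 (JMJD2C) catalytic fragment, aa 2-372 | amount = enzyme final amount 10 nM | medium = HEPES buffer, pH 7.5, plus ascorbate | also added = H3K9me3 peptide substrate, Fe(II), 2-oxoglutarate | dosing = single dose | times = 30 min demethylation and 1 h detection at room temperature | detection = LANCE TR-FRET | read-out basis = Fall in 671/618 emission ratio as inhibition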
# T cruzi growth-2 = blocks T. cruzi growth in NIH3T3 host cells; shares compounds with T cruzi growth-1; T. cruzi beta-gal in NIH3T3, GalScreen luminescence, 90 h; inhibition, % at 8.35 µM; 5,600 compounds, 72% hits; AID 651739;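 active = mean replicate inhibition above about 95% and at least 55% of replicates individually reaching it, limit read from the data; inconclusive = only one of the two criteria is met; inactive = neither criterion is met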
# T cruzi growth-3 = Trypanosoma cruzi proliferation inhibition; T. cruzi beta-gal in NIH3T3, GalScreen luminescence, 90 h; 5,600 compounds, 21% hits; shares compounds with T cruzi growth-1; AID 651740; inhibition, % at 2.09 µM;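 active = mean inhibition above about 95%, with at least 55% of replicates also reaching it, limit read from the data; inconclusive = meets just one of the two conditions; inactive = meets neither condition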
# NIH3T3 tox = kills mouse NIH/3T3 fibroblasts; shares compounds with T cruzi growth-1; NIH/3T3 viability, CellTiter-Glo ATP luminescence, 90 h; cytotoxicity (signal decrease), % at 8.35 µM; 5,600 compounds, 14% hits; AID 651742;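 active = mean signal decrease across replicates above about 35% based on untreated-well scatter, with enough replicates individually passing, limit read from the data; inconclusive = no rule stated though some were filed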
# 3T3 cytotox 2 = kills mouse NIH/3T3 fibroblasts; NIH/3T3 viability, CellTiter-Glo ATP luminescence, 90 h; inhibition, % at 24.9 µM; shares compounds with T cruzi growth-1; AID 651744; 5,600 compounds, 56% hits;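 active = mean loss of cell viability signal at or above a set limit, and enough replicates individually reaching it; inconclusive = meets only the mean limit or only the replicate share; inactive = meets neither condition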
# Numbers stand for hits; 0 = inactive; ? = inconclusive; - = no result given.
SMILES,IDH1 mut inh,T cruzi growth-1,KDM4C inh,T cruzi growth-2,T cruzi growth-3,NIH3T3 tox,3T3 cytotox 2
C[C@@H]1CN([C@@H](C)CO)S(=O)(=O)c2ccc(C#CC3CC3)cc2O[C@@H]1CN(C)Cc1ccccc1,0,0,0,-,-,-,-
COc1ccc(NC(=O)CSc2nc(C(C)(C)C)cs2)cc1,0,-,-,-,-,-,-
O=C(C[C@@H]1C[C@H]2c3cc(NC(=O)Cc4ccncc4)ccc3O[C@H]2[C@@H](CO)O1)NCc1cccnc1,0,0,0,-,-,-,-
O=C(CCCCCC(=O)Nc1ccccc1O)N/N=C/c1ccc(O)cc1,0,-,-,-,-,-,-
CN(CC(=O)Nc1ccc(F)cc1F)S(=O)(=O)c1ccccc1,0,-,-,-,-,-,-
C[C@H]1CN([C@@H](C)CO)S(=O)(=O)c2ccc(C#CC3CCCCC3)cc2O[C@@H]1CN(C)C(=O)Cc1ccncc1,0,0,0,-,-,-,-
C[C@@H]1CN([C@H](C)CO)C(=O)Cc2cc(NC(=O)Cn3cnnn3)ccc2O[C@@H]1CN(C)Cc1ccc(C(=O)Nc2ccccc2N)cc1,0,-,0,-,-,-,-
CC(=O)Nc1ccc2c(c1)nc1n2CCN(Cc2ccco2)C1,0,-,-,-,-,-,-
CN(C)CC(=O)N1CCCCN2[C@H](CO)[C@H](c3ccc(/C=C/c4ccccc4)cc3)[C@H]2C1,-,0,0,-,-,-,-
CC1CCc2c(sc3ncnc(SCCO)c23)C1 (centres undefined),0,-,-,-,-,-,-
CCOC(=O)CN(c1c(C)cccc1C)S(C)(=O)=O,0,-,-,-,-,-,-
O=C(C[C@H]1C[C@@H]2c3cc(NC(=O)Nc4ccccc4F)ccc3O[C@@H]2[C@H](CO)O1)NCc1ccccn1,0,109,0,0,0,0,0
C[C@H](CO)N1C[C@H](C)[C@@H](CN(C)Cc2ccc3c(c2)OCO3)Oc2cc(C#CCN(C)C)ccc2S1(=O)=O,0,103,0,110,0,?,105
COc1ccc(C(=O)CSc2nc3cc(C)c(C)cc3[nH]2)cc1OC,0,-,-,-,-,-,-
Cc1cc2nnc(SCC(=O)Nc3ccc(Cl)c(C(F)(F)F)c3)n2c2ccccc12,0,-,-,-,-,-,-
C[C@@H](O)C#Cc1ccc2c(c1)O[C@@H](CN(C)C(=O)Nc1ccccc1)[C@@H](C)CN([C@@H](C)CO)S2(=O)=O,-,0,-,-,-,-,-
CCCNC(=O)Nc1ccc2c(c1)C(=O)N(C)C[C@H](OC)[C@@H](C)CN(CCC(F)(F)F)[C@H](C)CO2,0,0,0,-,-,-,-
Cc1ccc(S(=O)(=O)N(C)C[C@H]2Oc3cc(C#Cc4ccccc4)ccc3S(=O)(=O)N([C@H](C)CO)C[C@H]2C)cc1,0,-,0,-,-,-,-
COC(=O)c1cc(C)sc1NC(=S)Nc1cnn(C)c1C(N)=O,0,-,-,-,-,-,-
Cc1ccccc1S(=O)(=O)N1[C@@H](C#N)[C@@H](c2ccc(-c3ccccc3)cc2)[C@@H]1CO,-,102,0,101,103,50,73
COc1ccc(NC(=O)N2CCCCN3[C@H](CO)[C@H](c4ccc(C5=CCCC5)cc4)[C@@H]3C2)cc1,-,117.4,-,95.9,106.5,0,?
CC(C)CC#Cc1ccc2c(c1)O[C@H](CN(C)C(=O)c1ccccc1)[C@@H](C)CN([C@@H](C)CO)S2(=O)=O,0,122,0,102,0,0,105
C[C@H](CO)N1C[C@H](C)[C@H](CN(C)C(=O)CC2CC2)Oc2cc(C#CCN(C)C)ccc2S1(=O)=O,0,0,0,-,-,-,-
Cc1noc(C)c1NC(=O)N(C)C[C@@H]1Oc2ccc(NC(=O)Nc3ccccc3)cc2C(=O)N([C@H](C)CO)C[C@@H]1C,0,0,0,-,-,-,-
O=C1c2cccc3cccc(c23)C(=O)N1CCCSc1n[nH]c(-c2ccc(F)cc2)n1,0,-,-,-,-,-,-
SMILES,IDH1 mut inh,T cruzi growth-1,KDM4C inh,T cruzi growth-2,T cruzi growth-3,NIH3T3 tox,3T3 cytotox 2
O=C(c1cccc(F)c1)N1CCCCN2[C@H](C1)[C@@H](c1ccc(C#CC3(O)CCCC3)cc1)[C@@H]2CO,-,0,0,-,-,-,-
CN1c2ccc(C#Cc3cccnc3)cc2[C@H]2[C@H](CCN2C(=O)C2CCCCC2)[C@@H]1CO,-,0,0,-,-,-,-
CC(Oc1cccc(Cl)c1)C(=O)NCc1ccco1 (centres undefined),0,-,-,-,-,-,-
C[C@H]1CN([C@@H](C)CO)S(=O)(=O)c2ccc(-c3ccccc3F)cc2O[C@@H]1CN(C)Cc1ccncc1,0,115.5,0,101.1,100.2,40.2,103.6
CCCNC(=O)N(C)C[C@@H]1Oc2ncc(C#Cc3ccccc3F)cc2C(=O)N([C@H](C)CO)C[C@H]1C,0,107.1,0,97.5,0,0,42.6
C[C@H](CO)N1C[C@H](C)[C@@H](CN(C)C(=O)C2CCCCC2)Oc2ncc(C#CCc3ccccc3)cc2C1=O,0,?,0,0,0,0,106
C[C@@H]1CN([C@@H](C)CO)S(=O)(=O)c2ccc(-c3ccccc3F)cc2O[C@@H]1CN(C)Cc1ccncc1,0,100.3,0,?,0,0,46.8
C[C@@H]1CCCCO[C@H](CN(C)C(=O)Nc2ccc3c(c2)OCO3)[C@H](C)CN([C@@H](C)CO)C(=O)c2cc(NC(=O)Nc3ccc4c(c3)OCO4)ccc2O1,0,0,0,-,-,-,-
CN(C)C(=O)c1ccc(-c2ccc3c(c2)[C@H]2[C@H](CCN2C(=O)C2CC2)[C@@H](CO)N3C)cc1,-,102,0,101,99,0,0
CCCNC(=O)C[C@@H]1C[C@@H]2c3cc(NC(=O)Cc4ccncc4)ccc3O[C@@H]2[C@@H](CO)O1,0,0,0,-,-,-,-
COc1ccc(S(=O)(=O)N2CCCCN3[C@H](C2)[C@@H](c2ccc(C#CC4CC4)cc2)[C@@H]3CO)cc1,-,106.8,0,99.6,107.6,37.8,76.7
C[C@H](CO)N1C[C@H](C)[C@H](CN(C)Cc2ccc3c(c2)OCO3)Oc2ncc(/C=C/c3ccccc3)cc2C1=O,0,111,0,98,0,0,103
NCCNc1ccc([N+](=O)[O-])c(NCCO)c1,0,-,-,-,-,-,-
C[C@@H]1CN([C@@H](C)CO)S(=O)(=O)c2ccc(-c3ccccc3F)cc2O[C@H]1CN(C)Cc1cccnc1,0,101.0,0,100.8,96.7,56.1,94.8
COc1ccccc1S(=O)(=O)N1CC[C@@H]2[C@H]1c1cc(-c3ccc(F)cc3)ccc1N(C)[C@H]2CO,-,0,0,-,-,-,-
C[C@H](CO)N1C[C@H](C)[C@@H](CN(C)C(=O)c2ccccc2)Oc2cc(C#CC3CC3)ccc2S1(=O)=O,0,0,0,-,-,-,-
COc1cc(NC(=O)CN(C)S(=O)(=O)c2ccc3ccccc3c2)c(OC)cc1Cl,0,-,-,-,-,-,-
CC(C)(C)[S@](=O)N1Cc2cc(C(=O)N3CCCCC3)nc(-c3cccc(-c4ccc(C#N)cc4)c3)c2[C@@H]1CCO,0,100.8,0,107.4,0,0,0
